Assay outcomes (PubChem BioAssay)
HTRA1 inh: HTRA1 serine protease inhibitors, primary screen, biochemical, fluorescence polarization, HTS. Q92743. recombinant HTRA1, FP-rhodamine activity-based probe. inhibition, % at 5.96 µM. 340,000 compounds, 0.5% hits. AID 504803, 2011; in the data active = inhibition above about 36%
LEDGF integ inh: blockers of LEDGF/p75-dependent integrase strand transfer – biochemical, TR-FRET, high throughput, primary screen | AID 743269, 2014 | 370,000 compounds, 0.64% hits | inhibition, % at 3.7 µM | HIV-1 integrase (with human LEDGF/p75) | TR-FRET IN-LEDGF/p75 DNA integration, Eu/Cy5;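 active = inhibition above the screen-wide mean plus 3 SD, cut at about 13% in these data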;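 also: signal is the Cy5 over europium emission ratio at 671 and 618 nm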
PRMT1 inh: PRMT1 methyltransferase inhibitors, primary screen, biochemical, fluorescence polarization; Protein arginine N-methyltransferase 1 (Homo sapiens), Q99873; recombinant PRMT1, activity-based probe fluorescence polarization; inhibition, % at 2.79 µM; 370,000 compounds, 1.3% hits; AID 652257, 2013;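 active = inhibition above about 21% made by adding two undisclosed values, limit read from the data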
DAGLB inh: DAGLB lipase inhibitors, primary screen, biochemical, fluorescence, HTS | Diacylglycerol lipase-beta (Homo sapiens), Q8NCG7 | HEK293T DAGLB membrane lysate, EnzChek fluorogenic substrate | inhibition, % at 5.17 µM | 340,000 compounds, 0.059% hits | AID 504411, 2011; in the data active = inhibition above about 34%
mABHD4 FP: ABHD4 inhibitors, primary screen, biochemical, fluorescence polarization, mouse; inhibition, % at 8.92 µM; 370,000 compounds, 0.54% hits; purified mABHD4, FP-Rh probe fluorescence polarization;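 active = inhibition exceeding the mean over every tested compound plus 3 SD, cut at about 30% in these data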
Target sequence (Q8VD66 whole entry, looked up): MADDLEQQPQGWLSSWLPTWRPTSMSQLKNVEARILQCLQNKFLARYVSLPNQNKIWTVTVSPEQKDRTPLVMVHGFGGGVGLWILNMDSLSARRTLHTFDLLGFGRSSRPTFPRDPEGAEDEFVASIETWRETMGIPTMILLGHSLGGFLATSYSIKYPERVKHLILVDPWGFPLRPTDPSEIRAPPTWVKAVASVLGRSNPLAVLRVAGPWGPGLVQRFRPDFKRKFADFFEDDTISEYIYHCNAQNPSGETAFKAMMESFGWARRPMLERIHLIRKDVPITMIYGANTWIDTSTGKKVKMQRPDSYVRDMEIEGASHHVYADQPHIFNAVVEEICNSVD
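System: mouse ABHD4 enzyme, wild type / Medium: HEPES pH 7.0, NaCl, Pluronic buffer / Reagent: FP-Rh activity-based fluorescent probe / Control set: S159A mutant high control, sample median low control / Detection: fluorescence polarization with parallel and perpendicular emission, 525/598 nm / Schedule: 45 min + 60 min at 25 °C / Compound dosing: 8.92 µM, single dose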
rCAG binder: binders of r(CAG) RNA repeats, primary screen, biochemical, fluorescence | r(CAG) RNA repeat, TO-PRO-1 dye displacement fluorescence | inhibition, % at 3 µM | 370,000 compounds, 1.3% hits | AID 651821, 2012;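 active = inhibition above the plate cutoff, the mean of all test compounds on that plate plus 3 SD, cut at about 35% in these data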;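 also: higher means more dye released from RNA so lower well fluorescence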
IN multimer act: HIV-1 IN multimer formation enhancers, counter-screen for LEDGF/p75 integration inhibitor project, biochemical, TR-FRET; TR-FRET HIV-1 integrase multimerization; activation, % at 7.7 µM; 2,000 compounds, 17% hits; shares compounds with LEDGF integ inh; AID 1053131, 2014; in the data active = activation above about 8.9%
TR-FRET interf: TR-FRET optical interference artefacts, confirmation, artefact control for LEDGF/p75-dependent integration inhibitor project, biochemical, HIV-1 IN multimerization; shares compounds with LEDGF integ inh; TR-FRET optical interference counterscreen; inhibition, % at 7.7 µM; 2,000 tested, under 10 active; AID 1053135, 2014;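 active = inhibition above the mean over all tested compounds plus 3 SD, which no compound reached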
LEDGF integ conf: inhibitors of HIV-1 IN-LEDGF/p75 DNA integration, confirmation, biochemical, TR-FRET; shares compounds with LEDGF integ inh; TR-FRET LEDGF/p75-dependent HIV-1 integration; inhibition, % at 3.7 µM; 2,000 compounds, 36% hits; in the data active = inhibition above about 14%
Hits are given with their value; - = inactive; . = not tested or not shown. Hits are enriched below; roughly 3.2% of the tested compounds scored in any of these assays.

SMILES	HTRA1 inh	LEDGF integ inh	PRMT1 inh	DAGLB inh	mABHD4 FP	rCAG binder	IN multimer act	TR-FRET interf	LEDGF integ conf
COC1=C(Nc2ccc(OC)cc2)C(=O)C(OC)=C(Nc2ccc(OC)cc2)C1=O	-	-	-	-	-	-	.	.	.
N#Cc1c(SCC(=O)Nc2cccc(F)c2)sc2c(O)cc(=O)[nH]c12	-	17	-	-	-	61	-	-	-
O=C(O)CC1(CC(=O)NCc2ccc(Cl)cc2)CCCCC1	-	-	-	-	-	-	.	.	.
CCOc1ccc(NC(=O)CN(C)C(=O)c2ccc(N3CCCCCC3)c([N+](=O)[O-])c2)cc1OCC	-	-	-	-	-	-	.	.	.
CN(C)CCSc1nc(O)c(-c2ccccc2)c(=O)n1-c1ccccc1	-	-	-	-	-	-	.	.	.
COc1ccc(C[C@](C)(N)C(=O)O)cc1OC	-	-	-	-	-	-	.	.	.
Fc1ccccc1N1CCN(C2CCCN(Cc3ccccc3C(F)(F)F)C2)CC1 (configuration not stated)	-	16	-	-	-	-	-	-	-
O=C(Nc1ccccc1)c1c(F)c(F)c(F)c(F)c1F	-	-	-	-	-	-	.	.	.
CC(=O)Nc1cc(C(F)(F)F)ccc1Oc1cccc(Br)c1	-	16	-	-	-	-	-	-	-
Nc1c(Br)cc2c(c1Br)C(O)c1ccccc1-2 (configuration not stated)	-	26	-	-	-	-	-	-	-
Oc1ccc(C=Nc2cccc3ncccc23)c(O)c1	-	16	-	-	-	-	17	-	22
COc1cc(OC)c2c(c1O)OC(c1ccccc1)CC2=O (configuration not stated)	-	28	-	-	-	-	35	-	32
CCn1c(SCC(=O)Nc2cc(C)on2)nnc1-c1ccc(S(=O)(=O)N2CCN(C)CC2)cc1	-	18	-	-	-	-	-	-	-
CCOC(=O)C1(C)CCN1C(=O)c1cccc(OC)c1 (configuration not stated)	.	-	-	.	-	-	.	.	.
COc1ccc(OC)c(C2C(C#N)=C(N)Oc3c2c(C)nn3-c2cccc(Cl)c2)c1 (configuration not stated)	-	17	-	-	-	-	-	-	-
CCCNC(=O)c1cc(C2CCCN(S(=O)(=O)c3cccc4cccnc34)C2)on1 (configuration not stated)	.	37	-	.	-	-	-	-	-
CC(C)CCN1C(=O)c2ccc(C(=O)Nc3cc(C(=O)O)cc(C(=O)O)c3)cc2C1=O	-	-	-	-	-	-	.	.	.
O=C(CSc1nnc(SCc2ccccc2)s1)N/N=C/c1c(Cl)cccc1Cl	-	-	-	-	-	-	.	.	.
Cc1cc(=O)n(-c2ccc(O)cc2)[nH]1	-	19	-	-	-	-	-	-	-
COc1cccc(NC2=C(NCCO)C(=O)c3ccccc3C2=O)c1	-	-	-	-	-	-	.	.	.
Oc1ccc(/C=N/N=C/c2ccc(O)c(O)c2)cc1O	-	75	-	-	-	-	32	-	90
O=C(c1cccnc1)N1CCC(c2nc3ccccc3[nH]2)CC1	.	-	-	.	-	-	.	.	.
COc1ccc(/C=C2\C(=O)NC(=O)c3ccccc32)cc1OC	-	30	-	-	-	-	16	-	65
COc1ccccc1NC(=O)c1cc2c(s1)-c1ccccc1S(=O)(=O)C2	-	-	-	-	-	-	.	.	.
CN(CC(=O)Nc1ccc(N2CCOCC2)cc1)C(=O)C12CC3CC(CC(C3)C1)C2	-	-	-	-	-	-	.	.	.
SMILES	HTRA1 inh	LEDGF integ inh	PRMT1 inh	DAGLB inh	mABHD4 FP	rCAG binder	IN multimer act	TR-FRET interf	LEDGF integ conf
c1coc(-c2nnc(-c3ccco3)nn2)c1	-	61	46	-	-	-	11	-	86
CC(C)n1cc(CN2CCC(Oc3ccc(C(=O)N4CCCCC4)cc3)CC2)cn1	-	-	-	-	-	-	.	.	.
O=C(NNC(=O)c1ccccc1F)c1ccc(-c2ccccc2Cl)o1	-	-	-	-	-	-	.	.	.
COc1ccc(-c2nnc(NC(=O)C3CCCO3)s2)cc1 (configuration not stated)	-	-	-	-	-	-	.	.	.
CN(Cc1ccccc1)C(=O)c1nc[nH]c1C(=O)N(C)Cc1ccccc1	-	17	-	-	-	-	-	-	-
CCOc1ccc(S(=O)(=O)N(C)c2ccc(OCC(=O)N3CCOCC3)cc2)cc1	-	-	-	-	-	-	.	.	.
CCn1c(C)cc(/C=C2\NC(=O)N(Cc3ccccc3)C2=O)c1C	-	17	-	-	-	-	-	-	-
Cc1ccc(N2C(=O)C3Sc4[nH]c(=O)sc4C(c4ccccc4)C3C2=O)cc1 (configuration not stated)	-	-	-	-	-	-	.	.	.
O=C(NCC1CCCO1)c1nn2c(C(F)(F)F)cc(-c3cc(Br)cs3)nc2c1Br (configuration not stated)	-	-	-	-	-	-	.	.	.
Cc1nn(-c2ccccc2)c(Cl)c1/C=N/Nc1ccc(Cl)c(C(=O)O)c1	-	-	-	-	-	-	.	.	.
CCn1c(=O)c(C(=O)CN2CCN(S(=O)(=O)c3cc(C)ccc3C)CC2)c(N)n(Cc2ccccc2)c1=O	-	50	-	-	-	-	-	-	-
COc1ccc(CCNC(=O)c2ccc3c(SCC(=O)O)c4c(nc3c2)CCCC4)cc1OC	-	-	-	-	-	-	.	.	.
CCOC(=O)c1c2ccc(OCC(=O)NN)cc2n2ccccc12	-	23	-	-	-	-	-	-	-
CC1C=CC=CCCC=CC=CC=CC=CC(OC2O[C@H](C)[C@@H](O)[C@H](N)[C@@H]2O)CC(O)C(C(=O)O)C(O)CC(=O)CC(O)C(O)CCC(O)CC(O)CC(O)CC(=O)OC(C)C(C)C1O (some centres not stated)	.	26	-	.	-	-	-	-	43
Nc1cccc2c(O)cc(S(=O)(=O)O)cc12	-	.	.	-	.	.	.	.	.
Cc1ccc(CNc2oc(-c3cccs3)nc2C#N)cc1	-	21	-	-	-	-	-	-	-
